Hits are enriched below; roughly 1.8% of the tested compounds scored in any of these assays.
HDAC3 inhib – human HDAC3 inhibition | AID 2718 | inhibition, % at 8.3 µM | O15379 | recombinant HDAC3, fluorogenic peptide/trypsin coupled, fluorescence | 0.15% of 320,000 active; in the data active means inhibition above about 26%, passing the limit was not always enough; inconclusive means no clear call, values can overlap the other calls
ATG4B inh – blocks human ATG4B protease cleavage of LC3 substrate. Q9Y4P1. inhibition, % at 8.33 µM. ATG4B cleavage of LC3-PLA2, NBD-HPC fluorescence, 1 h. 0.51% of 340,000 active; in the data active means inhibition above about 40%
HKDC1 inh – blocks human hexokinase HKDC1 activity. Q2TB90. recombinant HKDC1, G6PDH/diaphorase resazurin coupled fluorescence. inhibition, % at 20 µM. 0.16% of 340,000 active. AID 493160;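 active means inhibition above about 35% when tested at 20 µM, limit read from the data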
Target sequence (Q2TB90 whole entry, looked up): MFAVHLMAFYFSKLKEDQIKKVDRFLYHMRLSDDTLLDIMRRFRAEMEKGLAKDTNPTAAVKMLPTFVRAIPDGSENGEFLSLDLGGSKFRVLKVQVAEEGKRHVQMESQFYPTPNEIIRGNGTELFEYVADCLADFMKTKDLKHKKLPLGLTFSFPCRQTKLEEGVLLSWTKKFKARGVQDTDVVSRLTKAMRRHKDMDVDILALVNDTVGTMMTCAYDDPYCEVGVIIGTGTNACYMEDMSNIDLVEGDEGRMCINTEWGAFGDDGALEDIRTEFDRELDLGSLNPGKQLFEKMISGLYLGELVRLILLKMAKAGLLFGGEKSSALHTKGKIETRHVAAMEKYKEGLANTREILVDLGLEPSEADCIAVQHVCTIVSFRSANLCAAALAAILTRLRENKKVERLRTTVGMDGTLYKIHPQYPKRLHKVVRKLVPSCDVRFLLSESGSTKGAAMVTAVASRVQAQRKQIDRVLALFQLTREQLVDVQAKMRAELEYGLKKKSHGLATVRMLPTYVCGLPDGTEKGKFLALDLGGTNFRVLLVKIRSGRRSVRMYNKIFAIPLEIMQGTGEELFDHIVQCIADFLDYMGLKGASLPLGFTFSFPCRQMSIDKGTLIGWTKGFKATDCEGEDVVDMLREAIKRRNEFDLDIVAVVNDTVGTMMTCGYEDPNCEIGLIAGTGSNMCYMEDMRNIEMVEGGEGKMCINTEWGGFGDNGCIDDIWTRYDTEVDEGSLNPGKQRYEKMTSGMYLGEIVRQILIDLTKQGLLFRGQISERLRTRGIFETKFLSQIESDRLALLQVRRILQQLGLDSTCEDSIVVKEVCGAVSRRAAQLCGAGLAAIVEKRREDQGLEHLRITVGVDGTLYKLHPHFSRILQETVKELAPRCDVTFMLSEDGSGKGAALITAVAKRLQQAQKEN
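Assay system: in-house recombinant HK5 (HKDC1) enzyme. Input: HKDC1 at 5 µg/mL. Medium: Tris pH 8.0 buffer with MgCl2, Tween-20, BSA, BME. Dosing: single 20 µM dose. Schedule: 90 min reaction incubation at room temperature, dark. Signal: resazurin-to-resorufin fluorescence via G6PDH and diaphorase coupling, 525/613 nm. Controls: DMSO-enzyme wells negative, buffer-substituted wells positive.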
LANA-H2A inh – blocks KSHV LANA binding to histone H2A/H2B; inhibition, % (concentration not given with the values); Q9QR71; 0.6% of 320,000 active; cell-free LANA-H2A/H2B peptide, fluorescence polarization; in the data active means inhibition mostly above about 10%, no sharp cut-off; inactive means mostly below about 6.7%
AI-2 QS modul – Vibrio harveyi AI-2 quorum sensing modulation. Vibrio harveyi JMH597 AI-2 luminescence/OD600 ratio, 9 h; active compounds read low; strain lacks LuxN and CqsS sensors; 0 = neutral-control median. activity change, % at 7.5 µM. 0.4% of 300,000 active. AID 2094; in the data active means activity change below about -75%, passing the limit was not always enough; inconclusive means no clear call, values can overlap the other calls;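 further: luminescence divided by OD600 gain over 9 h not by final OD600 alone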
A1 inh – inhibitors of the anti-apoptotic protein A1, read as caspase activation. MEF A1-2A-BIM cells, Caspase-Glo 3/7 luminescence, 3 h; percent of clofoctol response, vehicle zero. caspase activation, % (concentration not given with the values). 0.066% of 330,000 active. AID 2462;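 active means over half of replicate activation scores above 10%, or exactly half above 10 with the replicate mean above 10; inconclusive means replicate mean below 10 yet half the replicates above 10; inactive means over half of replicates below 10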
Of the large screens only hits and unclear results are named; the others gave an inactive call.

COc1ccc(N2CSC3=C(C#N)C(c4ccc(OC)c(OC)c4)CC(=O)N3C2)c(OC)c1 (stereo not given)	HDAC3 inhib 40
Cc1ccc(CCN2CC(C(=O)NC3CCCCC3)CC2=O)cc1 (stereo not given)	LANA-H2A inh 22
CCCCc1ccc(S(=O)(=O)Nc2nnc(C)s2)cc1	AI-2 QS modul -98
CCc1ccc2nc(N(CCCN(C)C)C(=O)c3ccc(S(=O)(=O)N4CCc5ccccc5C4)cc3)sc2c1	A1 inh 24
Cn1cc(CCC(=O)N2CCCC(CCC(=O)NCc3ccccc3F)C2)cn1 (stereo not given)	none
COc1ccc2cc(N=Cc3nc(-c4ccc(C)cc4)oc3O)cnc2c1	none
COC(=O)c1ccc2c(=O)n(-c3ccccc3F)c(=S)[nH]c2c1	none
COC(=O)c1[nH]c(=O)c2ccccc2c1O	LANA-H2A inh 23
CN1C(=O)NC(NS(=O)(=O)c2ccc(N)cc2)(C(F)(F)F)C1=O (stereo not given)	none
COc1cc(C2C(C#N)=C(N)OC3=C2C(=O)CC(C)(C)C3)cc2c1OCO2 (stereo not given)	none
COCCC(=O)N1CCC(Oc2ccc(C(=O)N3CCCC(CCCO)C3)cc2)CC1 (stereo not given)	LANA-H2A inh 18
Nc1c(N(CCO)C(=O)c2ccccc2OCc2ccccc2Cl)c(=O)[nH]c(=O)n1Cc1ccccc1	none (no result: HDAC3 inhib, LANA-H2A inh, AI-2 QS modul, A1 inh)
Cn1[nH]c(-c2ccccc2)c(/C=N/O)c1=O	LANA-H2A inh 29
Fc1ccccc1CN1CCCN(C(=S)Nc2cccc(Cl)c2)C1	none
CCC(=O)c1ccc(OC(=O)c2cccs2)cc1	HDAC3 inhib 62
O=C(NCc1cccnc1)c1ccc(NS(=O)(=O)c2ccc(F)cc2)cc1	none
CSc1nc2ccc(Cl)cc2[nH]1	none
COc1cc(CCC(N)c2cccc(O)c2)cc(OC)c1OC (stereo not given)	none (no result: HDAC3 inhib, LANA-H2A inh, AI-2 QS modul, A1 inh)
COc1ccc(S(=O)(=O)/N=C2/C=CC(=O)C(C)=C2C)cc1	HKDC1 inh 52
COCCc1nc2ccc(C(=O)N3CCCC(CCCO)C3)cc2o1 (stereo not given)	LANA-H2A inh 12
O=C(c1ccc(Br)c(S(=O)(=O)N2CCOCC2)c1)N1CCN(C/C=C/c2ccccc2)CC1	none (no result: HDAC3 inhib, LANA-H2A inh, AI-2 QS modul, A1 inh)
CC(=O)Nc1ccc(C(=O)CSc2nccc(=O)[nH]2)cc1	HDAC3 inhib 62
Cc1nc2sccn2c(=O)c1CCN1CCC(=C(c2ccc(F)cc2)c2ccc(F)cc2)CC1	LANA-H2A inh 8.3
CCOc1ccc(C)cc1S(=O)(=O)n1cnc2ccccc21	none
CC(C)OC(=O)c1cc(C(=O)c2cc(Br)ccc2O)coc1=N	none
Cn1c(=O)[nH]c(=O)c2c1nc(N1CCNCC1)n2Cc1ccccc1	none
CCc1ccc(C2C3=C(CC(C)(C)CC3=O)Nc3c2c(=O)[nH]c2nc(C)nn32)cc1 (stereo not given)	A1 inh 6.1
COc1ccc(Cl)cc1NC(=O)c1cc(-c2ccccc2O)n[nH]1	LANA-H2A inh 16
O=C(COc1ccccc1[N+](=O)[O-])Nc1ccc2oc(=O)ccc2c1	A1 inh inconclusive
Cn1cccc1/C=C(/C#N)C(N)=S	none (no result: HDAC3 inhib, LANA-H2A inh)
Nc1nnc(SCCCOc2ccc(F)cc2)s1	LANA-H2A inh 25
O=[N+]([O-])c1cc(S(=O)(=O)N2CCCCC2)ccc1NCCCN1CCOCC1	none
O=S1(=O)CC=C(CSC(=S)NC2CCS(=O)(=O)C2)C1 (stereo not given)	AI-2 QS modul -83
CC1CCN(S(=O)(=O)c2ccc(C(=O)Nc3ncccc3O)cc2)CC1	HDAC3 inhib 64
O=c1cc(CCc2ccccc2)oc2cccc(O)c12	none (no result: HDAC3 inhib, LANA-H2A inh, AI-2 QS modul, A1 inh)
CC(CCC(C)C(C)(C)C)[C@@H]1CC[C@H]2C3C[C@H](OS(O)(=S)=S)[C@H]4C[C@H](OS(O)(=S)=S)[C@@H](OS(O)(=S)=S)C[C@]4(C)[C@H]3CC[C@]12C (stereo not given in full) (tested in a mixture with another compound)	ATG4B inh 84, HKDC1 inh 81 (no result: AI-2 QS modul)
COc1cccc(NC(=O)CN(C)C(=O)C23CC4CC(CC(Cl)(C4)C2)C3)c1	LANA-H2A inh 42 (no result: AI-2 QS modul)
O=C(O)c1ccccc1C1=Nc2ccc(O)cc2Oc2cc(O)ccc21	LANA-H2A inh 17
CC(C)(C)C1(C)OC(=O)C(=Cc2ccc(OCC(=O)Nc3ccccc3)cc2)C(=O)O1 (stereo not given)	LANA-H2A inh 25
O=C(O)CCC(=O)OCCN(Cc1ccc(Oc2ccc([N+](=O)[O-])cc2)cc1)C(=O)C(Cl)Cl	none (no result: HDAC3 inhib, LANA-H2A inh, AI-2 QS modul, A1 inh)
CCOc1ccc(NC(=O)c2ccccc2NC(=O)CNC2CCCC(C)C2C)cc1 (stereo not given)	none (no result: AI-2 QS modul)
CCOc1ccc(CN(C)c2nc(-c3cccnc3)nc3ccccc23)cc1OC	none
C=C1CC[C@@]23CC[C@]4(C)[C@@](OC2=O)([C@@H]3C1)[C@H]1O[C@H]1C1[C@@]2(C)CC[C@H](O)C(C)(C)C2CC[C@]14C (stereo not given in full)	none (no result: AI-2 QS modul)
Cc1cccc(/C=C/c2onc(C)c2S(=O)(=O)N2CCC(C(=O)N3CCC(C)CC3)CC2)c1	none
CON(C)C(=O)CCN(Cc1ccccc1)C(=O)OC(C)(C)C	none (no result: AI-2 QS modul)
O=C(NCc1ccc(Cl)cc1Cl)Nc1ccccc1	none
Cc1ccc(C(=O)OCC(=O)c2c[nH]c3ccccc23)cc1S(=O)(=O)N1CCOCC1	none (no result: HDAC3 inhib, LANA-H2A inh, AI-2 QS modul, A1 inh)
CC1CC1C(=O)OCC(=O)Nc1ccccc1Oc1ccccc1 (stereo not given)	LANA-H2A inh 35
O=C(NCc1ccc2c(c1)OCO2)c1ccc(CS(=O)Cc2cccc(Cl)c2)o1 (stereo not given)	none
CC(=O)N(C(C)=O)N1C(=O)c2cccc3c(N4CCOCC4)ccc(c23)C1=O	LANA-H2A inh 55
CCOC(=O)c1c(C)n(C)c2ccc(O)c(CN3CCN(C)CC3)c12	none
Cc1ccc(-c2nc3ccccc3nc2-c2ccccc2)cc1	none
O=C(Oc1ccc(=O)n(-c2ccccc2)n1)c1ccccc1	HDAC3 inhib 81
COc1ccc(C2CC(=O)N3CN(c4ccc(C)c(Cl)c4)CSC3=C2C#N)cc1OC (stereo not given)	HDAC3 inhib 43
CCC1(c2ccc(F)cc2)NC(=O)N(CC(=O)N2CCN(C(=O)c3ccco3)CC2)C1=O (stereo not given)	none (no result: AI-2 QS modul)
CCOC(=O)C1CCN(C2=C(NS(=O)(=O)c3ccc(Br)cc3)C(=O)c3ccccc3C2=O)CC1	none
Cn1ccsc1=NC(=O)c1ccc([N+](=O)[O-])o1	AI-2 QS modul -86
CC(NC(=O)c1cnccn1)c1ccc(S(N)(=O)=O)cc1 (stereo not given)	none (no result: HDAC3 inhib)
Cn1cc(Cc2ccccc2)c(=O)c(Cc2ccccc2)c1	none (no result: HDAC3 inhib, LANA-H2A inh, AI-2 QS modul, A1 inh)
CCC(CO)[n+]1c(C)cc(/C=C2\Sc3ccccc3N2Cc2ccccc2)cc1C (stereo not given)	HDAC3 inhib 26 (no result: AI-2 QS modul)
O=C(Oc1oc(-c2ccco2)nc1C=Nc1ccccc1)c1ccco1	HDAC3 inhib 90
CCCCn1nc(-c2ccccc2)c2nc3ccccc3nc21	LANA-H2A inh 25 (no result: ATG4B inh, HKDC1 inh)
